According to ChEMBL document CHEMBL2150952 (J Med Chem, 2011):

Experiments:
[1] = Drug uptake in eye of C57BL6 mouse at 10 mg/kg, po measured 6 hrs post dose; type: ADME, organism-based; set-up: dose 10 mg/kg, route oral; details: in vivo
[2] = Drug uptake in eye of Beagle dog at 5 mg/kg, po measured 6 hrs post dose; type: ADME, organism-based, Canis lupus familiaris; set-up: dose 5 mg/kg, route oral; details: in vivo
Liver [3] = test: Drug uptake in liver of Sprague-Dawley rat at 10 mg/kg, po measured 6 hrs post dose; type: ADME, organism-based; set-up: dose 10 mg/kg, route oral; details: in vivo
[4] = Drug uptake in liver of female rhesus monkey at 5 mg/kg, po measured 6 hrs post dose; type: ADME, organism-based, Macaca mulatta; set-up: dose 5 mg/kg, route oral; details: in vivo
[5] = Drug uptake in eye of female rhesus monkey at 5 mg/kg, po measured 6 hrs post dose; type: ADME, organism-based, Macaca mulatta; set-up: dose 5 mg/kg, route oral; details: in vivo
[6] = Oral bioavailability in dog; type: ADME, organism-based, Canis lupus familiaris; details: in vivo
Acyl-CoA desaturase 1 [7] = molecular target: T1, Acyl-CoA desaturase 1 (Rattus norvegicus, UniProt P07308); test: Inhibition of rat SCD-1
T1 sequence (P07308 whole entry): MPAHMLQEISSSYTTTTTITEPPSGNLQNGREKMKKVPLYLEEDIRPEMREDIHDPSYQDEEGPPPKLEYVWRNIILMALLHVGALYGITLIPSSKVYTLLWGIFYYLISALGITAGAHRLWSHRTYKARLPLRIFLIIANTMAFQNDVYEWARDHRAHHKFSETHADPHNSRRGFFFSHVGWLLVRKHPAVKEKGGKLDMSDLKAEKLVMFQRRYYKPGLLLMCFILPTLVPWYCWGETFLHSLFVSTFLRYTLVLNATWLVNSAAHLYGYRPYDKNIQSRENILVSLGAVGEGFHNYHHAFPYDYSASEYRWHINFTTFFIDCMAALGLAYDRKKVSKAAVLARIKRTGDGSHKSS

Acyl-CoA desaturase 1 [8] = molecular target: T1, Acyl-CoA desaturase 1; test: Inhibition of SCD-1 activity in Sprague-Dawley rat Hepatocytes expressing organic anion transporting polypeptides assessed as reduction in [I-14C] […] desaturation by scintillation counting; type: cell-based, Hepatocyte
Outline: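 Rat hepatocytes (4 × 10^6 cells/mL) were preincubated with compound for 15 min at 37 °C/5% CO2. 14C-stearic acid (final 0.5 μCi/mL) was then added for 1 h with shaking. Cells were washed, hydrolyzed in 2N NaOH at 75 °C for 1 h, acidified and extracted. Radiolabeled oleic and stearic acids were quantified by HPLC with flow scintillation detection. Mean of at least n = 3.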

Liver [9] = test: Drug uptake in liver of Beagle dog at 5 mg/kg, po measured 6 hrs post dose; type: ADME, organism-based, Canis lupus familiaris; set-up: dose 5 mg/kg, route oral; details: in vivo
[10] = Apparent permeability across pig LLC-PK1 cells; type: ADME, cell-based, Sus scrofa
[11] = Drug level in harderian gland of diet-induced obese C57BL6 mouse at 20 mg/kg, po BID; type: ADME, organism-based; set-up: dose 20 mg/kg, route oral; details: in vivo, read-out: Drug uptake
Outline: (§1)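 eDIO mice were dosed orally for 4 weeks, either 20 mg/kg bid or 5 mg/kg qd. Liver, Harderian gland and skin were taken at trough at study termination, and compound concentration was measured by LC-MS.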

Mus musculus [12] = test: Toxicity in diet-induced obese C57BL6 mouse assessed as adverse effect in skin at 20 to 60 mg/kg, po BID measured within 4 weeks; type: organism-based; set-up: dose 20-60 mg/kg, route oral; details: in vivo, 672 h
Outline: (§2)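 Male C57/Bl6 mice on high fat diet for at least 18 weeks from 6 weeks of age. Given 7 days vehicle run-in (1% methocel bid), then randomized by body weight and dosed orally at 20 or 60 mg/kg bid for 28 days (n = 8–10/group). Skin (hair loss/lesion) and eye (squint to closure) scored 0–3 twice weekly.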

Mus musculus [13] = test: Toxicity in diet-induced obese C57BL6 mouse assessed as adverse effect in eye at 20 to 60 mg/kg, po BID measured within 4 weeks; type: organism-based; set-up: dose 20-60 mg/kg, route oral; details: in vivo, 672 h; outline: as §2
[14] = Drug uptake in eye of Sprague-Dawley rat at 10 mg/kg, po measured 6 hrs post dose; type: ADME, organism-based; set-up: dose 10 mg/kg, route oral; details: in vivo
Mus musculus [15] = test: Antidiabetic activity in diet-induced obese C57BL6 mouse assessed as reduction in glucose AUC at 7 to 10 mg/kg, po administered 1 hr before oral glucose administration measured 2 hrs thereafter; type: functional; details: dose mg/kg 7-10
Mus musculus [16] = test: Toxicity in diet-induced obese C57BL6 mouse assessed as reduction in food intake at 20 to 60 mg/kg, po BID; type: organism-based; set-up: dose 20-60 mg/kg, route oral; details: in vivo
Outline: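 Obese male C57/Bl6 mice after at least 18 weeks of high fat diet and a 7-day vehicle run-in, randomized by body weight. Dosed orally at 20 or 60 mg/kg bid for 28 days (n = 8–10/group). Food consumption monitored twice weekly.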

[17] = Oral bioavailability in rat; type: ADME, organism-based; details: in vivo
[18] = Oral bioavailability in mouse; type: ADME, organism-based; details: in vivo
Outline: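 Fasted male C57BL6 mice given 2 mg/kg IV and 10 mg/kg PO. Plasma drug levels measured by LC-MS/MS, mean of n = 3 animals, and PK parameters derived from these.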

Liver [19] = test: Drug level in liver of diet-induced obese C57BL6 mouse at 20 mg/kg, po BID; type: ADME, organism-based; set-up: dose 20 mg/kg, route oral; details: in vivo, read-out: Drug uptake; outline: as §1
Liver [20] = test: Drug uptake in liver of C57BL6 mouse at 10 mg/kg, po measured 6 hrs post dose; type: ADME, organism-based; set-up: dose 10 mg/kg, route oral; details: in vivo
Mus musculus [21] = test: Antidiabetic activity in po dosed diet-induced obese fasted C57BL6 mouse assessed as increase in glucose clearance administered 1 hr before glucose challenge measured 12 hrs thereafter by OGTT; type: functional; details: in the assay text read “2 hrs” for “12 hrs”
Outline: (§3)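 Male C57/Bl6 mice were kept on a high fat diet for at least 14 weeks from 6 weeks of age, then fasted 16 h. Compound was given orally 1 h before a 2 g/kg oral glucose load.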

Acyl-CoA desaturase 1 [22] = molecular target: T1, Acyl-CoA desaturase 1; test: Inhibition of SCD-1 activity in Sprague-Dawley rat microsome assessed as reduction in [I-14C] stearoyl CoA desaturation by scintillation counting; type: microsomes
Zone of skin [23] = test: Drug uptake in skin of Sprague-Dawley rat at 10 mg/kg, po measured 6 hrs post dose; type: ADME, organism-based; set-up: dose 10 mg/kg, route oral; details: in vivo
[24] = Drug uptake in skin of Beagle dog at 5 mg/kg, po measured 6 hrs post dose; type: ADME, organism-based, Canis lupus familiaris, Zone of skin; set-up: dose 5 mg/kg, route oral; details: in vivo
[25] = Drug uptake in skin of female rhesus monkey at 5 mg/kg, po measured 6 hrs post dose; type: ADME, organism-based, Macaca mulatta, Zone of skin; set-up: dose 5 mg/kg, route oral; details: in vivo
Mus musculus [26] = test: Antidiabetic activity in diet-induced obese C57BL6 mouse assessed as reduction in body weight gain at 60 mg/kg, po BID; type: functional; set-up: scale not given: the % may be the effect or the level left
Outline: (§4)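 Male C57/Bl6 mice were fed a high fat diet for at least 18 weeks from 6 weeks of age, then given vehicle (1% methocel, bid) for 7 days and randomized by body weight. Oral dosing (qd or bid) ran for 28 days, with n = 8–10/group. Body weight, food intake and skin/eye scores were recorded twice weekly.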

Mus musculus [27] = test: Antidiabetic activity in diet-induced obese C57BL6 mouse assessed as reduction in glucose AUC at 7 to 30 mg/kg, po administered 1 hr before oral glucose administration measured 2 hrs thereafter; type: functional; details: dose mg/kg 7-30; outline: as §3
Mus musculus [28] = test: Antidiabetic activity in diet-induced obese C57BL6 mouse assessed as reduction in body weight gain at 20 mg/kg, po BID; type: functional; set-up: scale not given: the % may be the effect or the level left; outline: as §4
Zone of skin [29] = test: Drug uptake in skin of C57BL6 mouse at 10 mg/kg, po measured 6 hrs post dose; type: ADME, organism-based; set-up: dose 10 mg/kg, route oral; details: in vivo
Mus musculus [30] = test: Antidiabetic activity in diet-induced obese C57BL6 mouse assessed as reduction in glucose AUC at 3 to 7 mg/kg, po administered 1 hr before oral glucose administration measured 2 hrs thereafter; type: functional; details: dose mg/kg 3-7
Mus musculus [31] = test: Inhibition of SCD activity in liver of diet-induced obese C57BL6 mouse assessed as reduction in desaturation induces at 20 mg/kg, po BID administered for 4 weeks; type: functional; details: 672 h

Structure (SMILES): O=C(O)Cn1nnc(-c2cc(N3CCC(Oc4cc(F)ccc4Br)CC3)no2)n1 [MK-8245]
- Drug uptake [1]: Active
- Drug uptake [2]: Active
- Drug uptake (Liver [3]): Active
- Drug uptake [4]: Active
- Drug uptake [5]: Active
- bioavailability [6]: 40%
- IC50 (Acyl-CoA desaturase 1 [7]): 3 nM
- IC50 (Acyl-CoA desaturase 1 [8]): 68 nM
- Drug uptake (Liver [9]): Active
- Papp [10]: 3.8 ×10⁻⁶ cm/s
- concentration [11]: 900 nM
- Activity (Mus musculus [12]): Non-toxic
- Activity (Mus musculus [13]): Non-toxic
- Drug uptake [14]: Active
- inhibition (INH) (Mus musculus [15]): 60%
- Activity (Mus musculus [16]): Non-toxic
- bioavailability [17]: 28%
- bioavailability [18]: 12%
- concentration (Liver [19]): 5000 nM
- Drug uptake (Liver [20]): Active
- ED50 (Mus musculus [21]): 7 mg/kg
- IC50 (Acyl-CoA desaturase 1 [22]): 3 nM
- Drug uptake (Zone of skin [23]): Active
- Drug uptake [24]: Active
- Drug uptake [25]: Active
- Activity (Mus musculus [26]): 5%
- inhibition (INH) (Mus musculus [27]): 89%
- Activity (Mus musculus [28]): 5%
- Drug uptake (Zone of skin [29]): Active
- inhibition (INH) (Mus musculus [30]): 36%
- inhibition in vivo at 20 mg/kg (Mus musculus [31]): 63%
